Results: ChEMBL document CHEMBL1131263, “Substituted tetrahydropyrrolo[2,1-b]oxazol-5(6H)-ones and tetrahydropyrrolo[2,1-b]thiazol-5(6H)-ones as hypoglycemic agents” (1998)

Tests used:
[1] = lowest concentration at which glucose utilized was greater than or equal to 140% of control value tested in a glucose utilization L6 myocyte in vitro assay; type: functional, Rattus norvegicus
Procedure, shortened: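 Differentiated rat L6 myotubes (day 11 or 13 after plating) exposed 20 h to compound in serum-free DMEM with 15 mM glucose and 1% final DMSO. Tested in quadruplicate at 3, 10, 30, 100, 300 µM. Glucose left in the medium read by glucose oxidase. Value is the lowest concentration giving at least 40% more utilization than control.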

Mus musculus [2] = assay: compound was tested in vivo for lower blood glucose levels in diabetic obese ob/ob mice by measuring postprandial blood glucose level on day 3 after 2 hours at 200 uM/kg oral dose; type: functional
Procedure, shortened: (§1)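 Adult male C57BL ob/ob mice, fed, grouped (6/group) and matched for blood glucose on day 0; mice under 150 mg/dL excluded. Oral dosing in the morning on days 1-3, vehicle 0.5% CMC with 0.2% Tween-80. Significance versus vehicle.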

Mus musculus [3] = assay: compound was tested in vivo for lower blood glucose levels in diabetic obese ob/ob mice by measuring postprandial blood glucose level on day 3 after 4 hours at 200 uM/kg oral dose; type: functional; procedure, shortened: as §1
Mus musculus [4] = assay: compound was tested in vivo for lower blood glucose levels in diabetic obese ob/ob mice by measuring postprandial blood glucose level on day 3 after 8 hours at 200 uM/kg oral dose; type: functional; procedure, shortened: as §1
Mus musculus [5] = assay: compound was tested in vivo for lower blood glucose levels in diabetic obese ob/ob mice by measuring postprandial blood glucose level on day1 after 2 hours at 200 uM/kg oral dose; type: functional; procedure, shortened: as §1
Mus musculus [6] = assay: compound was tested in vivo for lower blood glucose levels in diabetic obese ob/ob mice by measuring postprandial blood glucose level on day1 after 4 hours at 200 uM/kg oral dose; type: functional; procedure, shortened: as §1
Mus musculus [7] = assay: In vivo lowering of blood glucose levels in diabetic obese ob/ob mice, measuring postprandial blood glucose level on day 3 after 2 hours at 300 uM/kg oral dose; type: functional; procedure, shortened: as §1
Mus musculus [8] = assay: In vivo lowering of blood glucose levels in diabetic obese ob/ob mice by measuring postprandial blood glucose level on day 3 after 4 hours at 300 uM/kg oral dose; type: functional; procedure, shortened: as §1
Mus musculus [9] = assay: In vivo lowering of blood glucose levels in diabetic obese ob/ob mice by measuring postprandial blood glucose level on day 3 after 8 hours at 300 uM/kg oral dose; type: functional; procedure, shortened: as §1
Mus musculus [10] = assay: In vivo lowering of blood glucose levels in diabetic obese ob/ob mice, measuring postprandial blood glucose level on day1 after 2 hours at 300 uM/kg oral dose; type: functional; procedure, shortened: as §1
Mus musculus [11] = assay: In vivo lowering of blood glucose levels in diabetic obese ob/ob mice by measuring postprandial blood glucose level on day1 after 4 hours at 300 uM/kg oral dose; type: functional; procedure, shortened: as §1
Mus musculus [12] = assay: compound was tested in vivo for lower blood glucose levels in diabetic obese ob/ob mice by measuring postprandial blood glucose level on day1 after 4 hours at 300 uM/kg oral dose *p < 0.05; type: functional; procedure, shortened: as §1

Row | Compound | Lowest effective concentration for glucose utilization ≥140% of control [1] | Efficacy (Mus musculus [2]) | Efficacy (Mus musculus [3]) | Efficacy (Mus musculus [4]) | Efficacy (Mus musculus [5]) | Efficacy (Mus musculus [6]) | Efficacy (Mus musculus [7]) | Efficacy (Mus musculus [8]) | Efficacy (Mus musculus [9]) | Efficacy (Mus musculus [10]) | Efficacy (Mus musculus [11]) | Efficacy (Mus musculus [12])
1 | O=C1C[C@@H]2O[C@@H](CO)CN12 | 30 µM | 53% | 23% | 44% | 66% | 86% | – | – | – | – | – | –
2 | OCc1cc(-c2ccc(Cl)cc2)no1 | 100 µM | – | – | – | – | – | 61% | 53% | 34% | -3% | -1% | –
3 | OCc1cc(-c2ccc(C(F)(F)F)cc2)no1 | 100 µM | – | – | – | – | – | 6% | 48% | 50% | 14% | – | 52%
4 | O=C1CC[C@]2(c3ccc(Cl)cc3)SCCN12 | 300 µM | – | – | – | – | – | 57% | 64% | 68% | 16% | 2% | –
5 | O=C1CC[C@]2(c3ccccc3)O[C@H](COc3ccc(Cl)cc3)CN12 | 100 µM | – | – | – | – | – | 18% | -16% | -28% | 3% | 45% | –
6 | O=C1CC[C@]2(c3ccc(Cl)cc3)S[C@@H](COc3ccc(Cl)cc3)CN12 | 10 µM | – | – | – | – | – | 44% | 48% | 35% | 9% | 3% | –
7 | O=C1CC[C@]2(c3ccc4ccccc4c3)O[C@H](COc3ccc(Cl)cc3)CN12 | 30 µM | – | – | – | – | – | 49% | 62% | 39% | 21% | 37% | –
8 | O=C1CC[C@]2(c3ccc4oc5ccccc5c4c3)O[C@H](COc3ccc(Cl)cc3)CN12 | 30 µM | – | – | – | – | – | 8% | 16% | 7% | -25% | -43% | –
9 | CC(C)C(=O)N1C[C@H](COc2ccc(Cl)cc2)O[C@@H]1c1ccc(Cl)c(Cl)c1 | 30 µM | – | – | – | – | – | 20% | 24% | 6% | 32% | 21% | –
10 | O=C1CC[C@]2(c3ccc(Cl)cc3)S[C@H](COc3ccc(Cl)cc3)CN12 | >300 µM | – | – | – | – | – | -11% | 9% | 11% | 28% | 14% | –
11 | O=C1CC[C@]2(c3ccc4ccccc4c3)O[C@@H](COc3ccc(Cl)cc3)CN12 | >300 µM | – | – | – | – | – | 13% | 7% | 8% | -6% | -11% | –
12 | CC(C)(O)c1cc(-c2ccc(Oc3ccccc3)cc2)no1 | 30 µM | – | – | – | – | – | 61% | 60% | 55% | 6% | -2% | –
13 | O=C1CCC[C@]2(c3ccc(Oc4ccccc4)cc3)OCCN12 | 30 µM | – | – | – | – | – | 45% | 50% | 3% | 25% | 29% | –
14 | O=C1CC[C@]2(c3ccc(Oc4ccccc4)cc3)OCCN12 | 300 µM | – | – | – | – | – | -3% | -1% | -4% | -8% | 11% | –
15 | O=C1CC[C@]2(c3ccc(Cl)c(Cl)c3)OC(COc3ccc(Cl)cc3)CN12 (stereo partly specified) | 10 µM | – | – | – | – | – | 70% | 80% | 78% | 0% | 36% | –
16 | O=C1CC[C@]2(c3ccc(-c4ccccc4)cc3)O[C@H](COc3ccc(Cl)cc3)CN12 | 10 µM | – | – | – | – | – | 20% | 35% | 7% | 16% | 17% | –

Row | Compound | Lowest effective concentration for glucose utilization ≥140% of control [1] | Efficacy (Mus musculus [2]) | Efficacy (Mus musculus [3]) | Efficacy (Mus musculus [4]) | Efficacy (Mus musculus [5]) | Efficacy (Mus musculus [6]) | Efficacy (Mus musculus [7]) | Efficacy (Mus musculus [8]) | Efficacy (Mus musculus [9]) | Efficacy (Mus musculus [10]) | Efficacy (Mus musculus [11]) | Efficacy (Mus musculus [12])
17 | CC(=O)N1C[C@@H](COc2ccc(Cl)cc2)O[C@@H]1c1ccc(Cl)c(Cl)c1 | 30 µM | – | – | – | – | – | 69% | 70% | 61% | 8% | 26% | –
18 | COc1ccc([C@]23CCC(=O)N2C[C@@H](COc2ccc(Cl)cc2)O3)cc1 | 30 µM | – | – | – | – | – | -5% | -27% | 12% | -12% | 3% | –
19 | CS(=O)(=O)N1C[C@@H](COc2ccc(Cl)cc2)O[C@@H]1c1ccc(Cl)cc1 | 30 µM | – | – | – | – | – | 11% | 55% | 22% | -10% | 18% | –
20 | O=C1CC[C@]2(c3ccc(Oc4ccccc4)cc3)O[C@H](COc3ccc(Cl)cc3)CN12 | 10 µM | – | – | – | – | – | 2% | -25% | -3% | -29% | -6% | –
21 | O=C1CCC[C@]2(c3ccccc3)O[C@H](COc3ccc(Cl)cc3)CN12 | 30 µM | – | – | – | – | – | 10% | 50% | 54% | 42% | 29% | –
22 | O=C1CC[C@]2(c3ccc(F)cc3)O[C@H](COc3ccc(Cl)cc3)CN12 | 30 µM | – | – | – | – | – | 67% | 60% | 38% | -2% | 19% | –
23 | O=C1CC[C@]2(c3ccc4c(c3)CCc3ccccc3-4)O[C@H](COc3ccc(Cl)cc3)CN12 | 30 µM | – | – | – | – | – | 51% | 56% | 45% | 31% | 38% | –
24 | O=C1CC[C@]2(c3cccnc3)O[C@H](COc3ccc(Cl)cc3)CN12 | 300 µM | – | – | – | – | – | 1% | 22% | 35% | 22% | 20% | –
25 | COc1ccc(OC[C@@H]2CN3C(=O)CC[C@]3(c3ccc(Cl)cc3)O2)cc1 | 100 µM | – | – | – | – | – | -19% | -8% | -28% | -17% | -20% | –
26 | COC(=O)N1C[C@H](COc2ccc(Cl)cc2)O[C@@H]1c1ccc(Cl)c(Cl)c1 | 30 µM | – | – | – | – | – | 25% | 19% | -9% | 13% | 40% | –
27 | CS(=O)(=O)N1C[C@H](COc2ccc(Cl)cc2)O[C@@H]1c1ccc(Cl)cc1 | 100 µM | – | – | – | – | – | 35% | 59% | 29% | -12% | -4% | –
28 | OCc1cc(-c2ccc(Oc3ccccc3)cc2)no1 | 30 µM | – | – | – | – | – | 56% | 14% | 24% | 14% | 15% | –
29 | O=C1CC[C@]2(c3ccc(Cl)cc3)O[C@H](COc3ccc(Cl)cc3)CN12 | 30 µM | 14% | -15% | -26% | 31% | 46% | – | – | – | – | – | –
30 | CC(=O)N1C[C@H](COc2ccc(Cl)cc2)O[C@@H]1c1ccc(Cl)cc1 | 100 µM | – | – | – | – | – | 42% | 54% | 54% | 10% | 0% | –
31 | O=C1CC[C@]2(c3ccc(Cl)cc3)OCCN12 | >1000 µM | – | – | – | – | – | 23% | 28% | 11% | 21% | 7% | –
